The target in data set [1] is T1, Bromodomain and PHD finger-containing protein 3 (Homo sapiens, UniProt Q9ULD4).
T1 sequence (Q9ULD4 whole entry): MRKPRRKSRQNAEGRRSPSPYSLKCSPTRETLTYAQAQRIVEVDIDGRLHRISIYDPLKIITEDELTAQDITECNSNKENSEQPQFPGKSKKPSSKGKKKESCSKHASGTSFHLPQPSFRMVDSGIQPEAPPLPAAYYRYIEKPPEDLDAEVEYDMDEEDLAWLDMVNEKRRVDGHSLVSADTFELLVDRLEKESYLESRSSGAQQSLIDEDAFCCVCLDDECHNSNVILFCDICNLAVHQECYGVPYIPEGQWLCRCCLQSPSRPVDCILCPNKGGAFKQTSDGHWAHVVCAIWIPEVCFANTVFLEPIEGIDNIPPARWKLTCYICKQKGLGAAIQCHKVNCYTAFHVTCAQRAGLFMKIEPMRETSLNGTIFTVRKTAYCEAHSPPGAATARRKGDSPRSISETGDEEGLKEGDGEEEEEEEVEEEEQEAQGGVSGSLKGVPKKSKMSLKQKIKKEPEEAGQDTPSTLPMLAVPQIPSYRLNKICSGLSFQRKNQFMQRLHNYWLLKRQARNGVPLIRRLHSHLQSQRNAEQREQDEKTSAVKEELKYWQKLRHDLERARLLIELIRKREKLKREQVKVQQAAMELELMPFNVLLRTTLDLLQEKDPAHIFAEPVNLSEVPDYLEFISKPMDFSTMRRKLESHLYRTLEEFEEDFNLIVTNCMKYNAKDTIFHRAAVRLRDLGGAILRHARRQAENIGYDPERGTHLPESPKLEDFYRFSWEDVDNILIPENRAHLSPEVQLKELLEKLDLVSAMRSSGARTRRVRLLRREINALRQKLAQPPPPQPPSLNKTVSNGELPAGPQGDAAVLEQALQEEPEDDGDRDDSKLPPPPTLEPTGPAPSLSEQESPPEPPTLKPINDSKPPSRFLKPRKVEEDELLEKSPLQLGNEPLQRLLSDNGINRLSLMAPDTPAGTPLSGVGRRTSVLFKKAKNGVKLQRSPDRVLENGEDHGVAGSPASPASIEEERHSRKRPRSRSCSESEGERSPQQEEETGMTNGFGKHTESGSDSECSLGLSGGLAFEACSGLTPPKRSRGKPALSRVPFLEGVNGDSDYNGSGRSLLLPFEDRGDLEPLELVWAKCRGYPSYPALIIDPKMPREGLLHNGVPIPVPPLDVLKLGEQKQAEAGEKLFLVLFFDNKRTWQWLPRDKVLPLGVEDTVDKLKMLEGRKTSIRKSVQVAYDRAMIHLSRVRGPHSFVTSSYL
The data set can be described thus: Binding affinity to human BRPF3 by isothermal titration calorimetry.

A short description of data set [2]: Aqueous solubility of compound. It is filed as physicochemical. The settings on record: buffer.
A further data set relates to NOMO-1. The data set can be described thus: Growth inhibition of human NOMO1 cells after 72 hrs. It is filed as functional. To be noted: NOMO-1, 72 h.
For a further data set, the system named is THP-1. Kind of data set: Growth inhibition of human THP1 cells after 72 hrs. The data set is classed as functional. The settings on record: THP-1, 72 h.
The next data set has as its system MV4-11. Kind of data set: Growth inhibition of human MV4-11 cells after 72 hrs. It is filed as functional. To be noted: MV4-11, 72 h.
Another data set has as its system COLO 205. Kind of data set: Growth inhibition of human COLO205 cells after 72 hrs. It is filed as functional. The settings on record: COLO 205, 72 h.
Data set [3] can be described thus: Growth inhibition of human OCUM1 cells after 72 hrs. To be noted: OCUM1, 72 h. The data set is classed as functional.
The test system of the next data set is LoVo. Kind of data set: Growth inhibition of human LoVo cells after 72 hrs. The data set is classed as functional.
The next data set relates to Hs 766. Kind of data set: Growth inhibition of human Hs766T cells after 72 hrs. The settings on record: Hs 766, 72 h. It is filed as functional.
For another data set, the system named is SNU-5. The data set can be described thus: Growth inhibition of human SNU5 cells after 72 hrs. The data set is classed as functional. To be noted: SNU-5, 72 h.
Another data set relates to OCI-LY19. Kind of data set: Growth inhibition of human OCI-LY19 cells after 72 hrs. It is filed as functional. The settings on record: OCI-LY19, 72 h.
Another data set relates to SW-620. The data set can be described thus: Growth inhibition of human SW620 cells after 72 hrs. The data set is classed as functional. The settings on record: SW-620, 72 h.
The test system of a further data set is LS180. Kind of data set: Growth inhibition of human LS180 cells after 72 hrs. The data set is classed as functional. The settings on record: LS180, 72 h.
Data set [4] is described as follows: Volume of distribution in CD-1 mouse blood at 1 mg/kg, iv administered as bolus. It is filed as ADME, organism-based. To be noted: whole blood. In short, it runs like this:
(§1)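 Female CD-1 mice (n = 3), single dosing: intravenous 1.0 mg/kg, or oral 3.0 mg/kg given as a suspension. Blood levels were followed over time to derive clearance, volume of distribution, elimination half-life, Cmax, Tmax, AUC0−∞, oral bioavailability and fraction absorbed.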

A short description of data set [5]: AUC (0 to infinity) in CD-1 mouse blood at 3 mg/kg, po. To be noted: whole blood. On the set-up: dose 3 mg/kg, time infinity, route oral. It is filed as ADME, organism-based. In short, it runs like this:
as §1

Data set [6] is described as follows: Oral bioavailability in CD-1 mouse at 3 mg/kg. It is filed as ADME, organism-based. The settings on record: in vivo. In short, it runs like this: as §1
For the next data set, the target named is CREB-binding protein (Homo sapiens, UniProt Q92793). Kind of data set: Inhibition of human CREBBP expressed in Escherichia coli BL21 after 1 hr by BROMOscan assay.
Data set [7] addresses Histone acetyltransferase KAT2B (Homo sapiens, UniProt Q92831). Kind of data set: Inhibition of human PCAF expressed in Escherichia coli BL21 after 1 hr by BROMOscan assay.
Data set [8] concerns the target E3 ubiquitin-protein ligase TRIM33 (Homo sapiens, UniProt Q9UPN9). The data set can be described thus: Inhibition of human TRIM33 expressed in Escherichia coli BL21 after 1 hr by BROMOscan assay.
The target of data set [9] is Chromatin remodeling regulator CECR2 (Homo sapiens, UniProt Q9BXF3). Kind of data set: Inhibition of human His tagged CECR2 incubated for 30 mins followed by addition of biotinylated peptide and further incubation for 30 mins measured by AlphaScreen assay. In general terms: In Alpha technology, singlet oxygen from a donor bead excites a nearby acceptor bead.
For data set [10], the target named is Nucleosome-remodeling factor subunit BPTF (Homo sapiens, UniProt Q12830). The data set can be described thus: Inhibition of human His tagged FALZ incubated for 30 mins followed by addition of biotinylated peptide and further incubation for 30 mins measured by AlphaScreen assay.

≈ marks a conversion by molar mass, not a printed value.

E3 ubiquitin-protein ligase TRIM33, sequence (Q9UPN9 whole entry): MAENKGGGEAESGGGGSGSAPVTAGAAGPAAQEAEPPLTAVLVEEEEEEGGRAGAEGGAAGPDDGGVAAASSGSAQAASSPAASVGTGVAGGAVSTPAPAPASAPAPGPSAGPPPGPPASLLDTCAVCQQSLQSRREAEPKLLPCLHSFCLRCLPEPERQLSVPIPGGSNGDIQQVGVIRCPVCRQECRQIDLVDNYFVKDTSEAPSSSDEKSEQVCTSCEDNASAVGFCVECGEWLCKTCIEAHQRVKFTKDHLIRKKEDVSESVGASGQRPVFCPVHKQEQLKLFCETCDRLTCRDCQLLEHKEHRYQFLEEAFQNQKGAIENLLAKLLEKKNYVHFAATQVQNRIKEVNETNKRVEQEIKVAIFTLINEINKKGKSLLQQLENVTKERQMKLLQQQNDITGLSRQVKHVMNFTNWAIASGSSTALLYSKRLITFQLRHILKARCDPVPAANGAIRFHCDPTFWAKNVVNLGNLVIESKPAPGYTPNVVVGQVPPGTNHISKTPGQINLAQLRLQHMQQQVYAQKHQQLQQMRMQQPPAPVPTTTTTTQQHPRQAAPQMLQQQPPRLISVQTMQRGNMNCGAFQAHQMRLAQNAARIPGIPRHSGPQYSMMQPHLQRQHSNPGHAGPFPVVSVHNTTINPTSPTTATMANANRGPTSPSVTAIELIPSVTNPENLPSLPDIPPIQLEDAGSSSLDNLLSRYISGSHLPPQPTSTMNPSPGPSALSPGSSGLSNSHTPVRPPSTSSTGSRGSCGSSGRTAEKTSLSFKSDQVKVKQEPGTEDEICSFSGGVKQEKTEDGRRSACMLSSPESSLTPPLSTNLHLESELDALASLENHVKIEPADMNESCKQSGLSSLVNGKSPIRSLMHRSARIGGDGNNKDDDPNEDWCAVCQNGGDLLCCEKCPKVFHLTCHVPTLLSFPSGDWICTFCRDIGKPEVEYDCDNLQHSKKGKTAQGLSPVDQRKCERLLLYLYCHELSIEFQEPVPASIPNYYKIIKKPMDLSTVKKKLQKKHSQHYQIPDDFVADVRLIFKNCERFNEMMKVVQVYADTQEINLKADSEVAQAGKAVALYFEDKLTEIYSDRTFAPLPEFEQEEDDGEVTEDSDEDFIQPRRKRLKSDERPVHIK
Histone acetyltransferase KAT2B, sequence (Q92831 whole entry): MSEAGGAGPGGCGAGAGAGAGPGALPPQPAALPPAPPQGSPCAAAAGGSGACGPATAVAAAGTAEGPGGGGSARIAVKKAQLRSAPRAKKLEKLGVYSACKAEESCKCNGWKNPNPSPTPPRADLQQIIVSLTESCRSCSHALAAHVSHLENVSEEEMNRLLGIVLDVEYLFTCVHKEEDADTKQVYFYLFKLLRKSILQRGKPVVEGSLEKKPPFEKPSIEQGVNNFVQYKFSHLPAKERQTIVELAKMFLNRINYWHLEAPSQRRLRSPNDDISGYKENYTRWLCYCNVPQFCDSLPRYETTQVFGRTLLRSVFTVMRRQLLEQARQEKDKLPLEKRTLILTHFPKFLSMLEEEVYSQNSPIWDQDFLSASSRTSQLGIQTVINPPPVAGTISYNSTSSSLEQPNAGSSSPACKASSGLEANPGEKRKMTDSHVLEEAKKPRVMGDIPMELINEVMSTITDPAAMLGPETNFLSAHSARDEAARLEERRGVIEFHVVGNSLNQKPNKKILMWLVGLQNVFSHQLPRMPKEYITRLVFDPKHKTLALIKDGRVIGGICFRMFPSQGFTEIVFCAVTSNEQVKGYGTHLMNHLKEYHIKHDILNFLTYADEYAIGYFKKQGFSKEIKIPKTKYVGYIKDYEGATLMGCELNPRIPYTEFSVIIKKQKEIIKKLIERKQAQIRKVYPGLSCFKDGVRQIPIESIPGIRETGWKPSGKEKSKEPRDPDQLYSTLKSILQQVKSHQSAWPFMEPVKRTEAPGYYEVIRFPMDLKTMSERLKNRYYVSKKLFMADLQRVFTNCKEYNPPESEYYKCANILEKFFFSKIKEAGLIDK
Chromatin remodeling regulator CECR2, sequence (Q9BXF3 whole entry): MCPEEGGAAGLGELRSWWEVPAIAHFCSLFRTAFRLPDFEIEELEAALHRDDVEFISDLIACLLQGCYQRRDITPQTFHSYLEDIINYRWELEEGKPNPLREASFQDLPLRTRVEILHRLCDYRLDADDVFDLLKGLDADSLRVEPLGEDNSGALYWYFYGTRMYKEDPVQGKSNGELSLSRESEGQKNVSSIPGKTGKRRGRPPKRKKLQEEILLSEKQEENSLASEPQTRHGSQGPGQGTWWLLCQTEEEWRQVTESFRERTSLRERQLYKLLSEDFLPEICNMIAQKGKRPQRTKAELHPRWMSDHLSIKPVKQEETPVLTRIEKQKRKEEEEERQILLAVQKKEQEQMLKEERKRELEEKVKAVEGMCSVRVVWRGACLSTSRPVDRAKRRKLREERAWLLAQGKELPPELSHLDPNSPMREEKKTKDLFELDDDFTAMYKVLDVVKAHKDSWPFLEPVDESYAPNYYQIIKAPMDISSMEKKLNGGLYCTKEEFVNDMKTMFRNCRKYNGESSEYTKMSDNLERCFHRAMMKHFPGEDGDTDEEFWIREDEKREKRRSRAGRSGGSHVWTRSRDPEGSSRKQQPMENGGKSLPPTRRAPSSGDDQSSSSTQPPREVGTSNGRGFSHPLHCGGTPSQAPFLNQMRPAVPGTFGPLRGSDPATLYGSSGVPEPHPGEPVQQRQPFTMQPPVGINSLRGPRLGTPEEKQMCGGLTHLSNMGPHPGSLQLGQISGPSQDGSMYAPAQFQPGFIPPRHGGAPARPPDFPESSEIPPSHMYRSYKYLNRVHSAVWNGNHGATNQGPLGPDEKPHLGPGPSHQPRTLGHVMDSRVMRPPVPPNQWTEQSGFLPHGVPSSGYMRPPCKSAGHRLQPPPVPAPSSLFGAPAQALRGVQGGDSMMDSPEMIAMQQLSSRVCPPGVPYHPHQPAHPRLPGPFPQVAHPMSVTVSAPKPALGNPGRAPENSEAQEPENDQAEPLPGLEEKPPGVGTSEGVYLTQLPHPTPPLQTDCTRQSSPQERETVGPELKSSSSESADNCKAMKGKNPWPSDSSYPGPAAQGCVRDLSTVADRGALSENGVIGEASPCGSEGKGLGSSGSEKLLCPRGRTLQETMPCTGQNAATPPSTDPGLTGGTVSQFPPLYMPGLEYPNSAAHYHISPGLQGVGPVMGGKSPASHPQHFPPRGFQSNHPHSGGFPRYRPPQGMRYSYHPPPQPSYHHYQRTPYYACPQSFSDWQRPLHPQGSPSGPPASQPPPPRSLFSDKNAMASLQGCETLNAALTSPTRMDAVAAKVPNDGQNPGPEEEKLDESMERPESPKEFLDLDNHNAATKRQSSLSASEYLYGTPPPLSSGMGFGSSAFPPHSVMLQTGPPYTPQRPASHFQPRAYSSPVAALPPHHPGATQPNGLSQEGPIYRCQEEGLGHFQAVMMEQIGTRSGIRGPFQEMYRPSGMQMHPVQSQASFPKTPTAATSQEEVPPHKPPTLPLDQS

What is called Kd is the free concentration of one partner at which half of the binding sites on the other are occupied at equilibrium, for simple one-to-one binding. A low value points to tighter binding. Usually solubility stands for the dissolved amount per volume that the medium holds. A high value points to much dissolved substance. Broadly, the GI50 is the concentration giving 50% growth inhibition. The low end stands for more potent growth inhibition, the high end for less potent growth inhibition. For orientation: Vd means the apparent volume that relates the amount in the body to the concentration in plasma or blood. A higher Vd goes with wide distribution into tissue. As a reminder, the AUC(0-inf) is the area under the concentration-time curve extrapolated to infinity. The bioavailability is the share of a dose that reaches the circulation, judged against a reference dose that is usually intravenous. Turning to `Cc1cc2cc(NS(=O)(=O)c3ccc(C#N)cc3)ccc2n(C)c1=O`, in data set [1], the Kd was determined as 0.94 µM. For the same compound, the concentration in solution in data set [2] (solubility) was 100 µM (≈ 35.3 µg/mL). Further, the GI50 in the data set with NOMO-1 is 4.6 µM; with THP-1 it was 5.7 µM; in the data set with MV4-11 it was 9.9 µM; with COLO 205, 1 to 10 µM; in data set [3], 1 to 10 µM; in the data set on LoVo it was 1 to 10 µM. Moreover, the GI50 in the data set with Hs 766, with SNU-5, in the data set with OCI-LY19, in the data set on SW-620 and in the data set with LS180 was 1 to 10 µM each time. For the same compound, in data set [4], the Vd came to 0.7 L/kg. Further, the AUC(0-inf) in data set [5] was determined as 5700 ng·h/mL. Also, the bioavailability in data set [6] was determined as 49%.
One may read the IC50 as the concentration needed to halve the response being measured. High values mean weaker potency in that assay, low ones greater potency in that assay. Take `CCc1cc2cc(NS(=O)(=O)c3ccc(C#N)cc3)ccc2n(CC)c1=O`: the IC50 at CREB-binding protein is greater than 100 µM; in data set [7] it was greater than 100 µM; in data set [8], greater than 100 µM; in [9], greater than 20 µM; in [10], greater than 20 µM.
